According to ChEMBL document CHEMBL1914453, “1,1-Diarylalkenes as anticancer agents: dual inhibitors of tubulin polymerization and phosphodiesterase 4” (Bioorg Med Chem, 2011):

Key:
PBMC = assay: Inhibition of LPS-induced TNFalpha production in human PBMC preincubated 1 hr prior to LPS stimulation measured after 18 to 20 hrs by ELISA; format: functional, cell-based
How it was run: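 PBMC were isolated by Ficoll-Hypaque density centrifugation and plated at 2 × 10⁵ cells in triplicate. Compounds in DMSO (0.25% final) were added 1 h before stimulation with LPS from S. abortus equi at 1 ng/ml. After 18–20 h at 37 °C in 5% CO₂, supernatant TNF-α was measured by ELISA. IC50 values are means of at least three determinations.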

[1] = Inhibition of tubulin polymerization at 5 uM after 60 mins by spectrophotometry
Phosphodiesterase 4 = Phosphodiesterase 4 (Homo sapiens, UniProt P27815+Q08499+Q07343+Q08493); assay: Inhibition of human PDE4 expressed in U937 cells using [3H]cAMP as substrate after 30 mins; conditions: u-937
How it was run: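 PDE4 was purified from U937 human monocytic cells by gel filtration. Reactions ran in 50 mM Tris–HCl pH 7.5 with 5 mM MgCl₂, 1 µM cAMP and 10 nM [³H]-cAMP for 30 min at 30 °C. They were stopped by boiling, treated with snake venom (1 mg/ml) and separated on ion-exchange resin. Substrate consumption stayed below 15%. IC50 values are means of at least three determinations, with SEM.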

[2] = Inhibition of tubulin polymerization at 10 uM after 60 mins by spectrophotometry
HCT-116 [3] = assay: Cytotoxicity against human HCT116 cells assessed as reduction of [3H]thymidine incorporation after 72 hrs by scintillation counting; format: functional, cell-based
How it was run: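 HCT-116 cells were seeded 24 h before compound and treated with serial dilutions in triplicate for 72 h at 37 °C. [³H]thymidine (1 µCi per well) was added for the last 6 h, and incorporation was read by scintillation counting. IC50 came from nonlinear sigmoidal regression (top 100%, bottom 0%, variable slope). Values are means of at least three independent determinations, with SEM from the individual IC50s.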

[4] = Solubility of the compound at pH 7.4 after 4 hrs by UV-Vis spectrophotometry; format: physicochemical; conditions: buffer
How it was run: (§1)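 A suspension of about 1 mg/mL (0.5 mL) in pH 5.0 or pH 7.4 buffer was stirred at 400 rpm for 4 h and then filtered. Concentration was determined by UV-vis plate reading (200–400 nm) against standard curves for each compound. Replicate measurements were made at pH 5.0.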

[5] = Solubility of the compound at pH 5 after 4 hrs by UV-Vis spectrophotometry; format: physicochemical; conditions: buffer; how it was run: as §1
[6] = Ratio of IC50 for human PDE4 expressed in U937 cells to IC50 for human HCT116 cells; set-up: species or system HCT-116
HCT-116 [7] = assay: Antitumor activity against human HCT116 cells xenografted in SCID mouse assessed as tumor growth inhibition at 5 mg/kg, ip once every 4 days measured twice weekly relative to control; format: functional; conditions: HCT-116, ip, 96 h, route intraperitoneal, read-out: GI
How it was run: (§2)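 Female SCID mice, 6–8 weeks old, inoculated s.c. in the right hind leg with 2 × 10⁶ HCT-116 cells in sterile PBS. On day 8, mice with 75–125 mm³ tumors were randomized and dosed ip in CMC-Tween vehicle (0.5% carboxymethylcellulose, 0.25% Tween 80 in water). Tumors were measured twice weekly by caliper, volume W² × L / 2, and compared with vehicle.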

[8] = Stability in human plasma assessed as half life by LC-MS/MS analysis; format: ADME, cell-free
How it was run: (§3)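 Analogs were incubated in human plasma at 37 °C and sampled at 0, 0.5, 1, 2, 3, 4, 6, 8 and 24 h. Samples were quenched in acetonitrile with 0.1% formic acid and internal standard, centrifuged, and analysed by LC–MS/MS in MRM mode on a C18 monolithic column with an aqueous acetonitrile/0.1% formic acid gradient. Percentage remaining was taken from analyte/IS peak-area ratios relative to time zero.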

Plasma = assay: Stability in human plasma assessed as formation of (E/Z)-3-(3-Amino-4-methoxyphenyl)-3-(3-ethoxy-4- methoxyphenyl)acrylonitrile by LC-MS/MS analysis; format: ADME, cell-free; how it was run: as §3
HCT-116 [9] = assay: Antitumor activity against human HCT116 cells xenografted in SCID mouse assessed as tumor growth inhibition at 20 mg/kg, ip once daily measured twice weekly relative to control; conditions: HCT-116, ip, 24 h, read-out: GI
Mus musculus = assay: Toxicity in SCID mouse xenografted with human HCT116 cells assessed as reduction in body weight at 20 mg/kg, ip once daily measured after day 19 relative to control; format: organism-based, HCT-116; set-up: dose 20 mg/kg, route intraperitoneal; scale not given: the % may be the effect or the level left; conditions: in vivo
How it was run: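 SCID mice carrying s.c. HCT-116 tumors were dosed ip at 20 mg/kg once daily in CMC-Tween vehicle (0.5% carboxymethylcellulose, 0.25% Tween 80) from day 8. Health was monitored daily and body weights were compared with the vehicle group.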

HCT-116 [10] = assay: Antitumor activity against human HCT116 cells xenografted in SCID mouse assessed as reduction in tumor volume at 20 mg/kg, ip qd measured twice weekly relative to control; format: functional; set-up: scale not given: the % may be the effect or the level left; conditions: route intraperitoneal; how it was run: as §2

inhibition [1]	IC50 (Phosphodiesterase 4)	inhibition [2]	solubility at 4 h [4]	solubility at 4 h [5]	half-life [8]	Stability (Plasma)	SMILES	IC50 (PBMC)	IC50 (HCT-116 [3])	Ratio IC50 [6]	inhibition in vivo at 5 mg/kg (HCT-116 [7])	inhibition in vivo at 20 mg/kg (HCT-116 [9])	Activity (Mus musculus)	Activity (HCT-116 [10])
65%	0.047 µM	76%	< 0.003 mg/mL	< 0.003 mg/mL	–	–	CCOc1cc(C(=CC#N)c2ccc(OC)c(N)c2)ccc1OC	0.031 µM	0.019 µM	–	–	–	–	–
–	> 10 µM	–	–	–	–	–	COc1cc(OC)cc(C(=C(C)C)c2ccc(OC)c(O)c2)c1	7 µM	0.97 µM	10	–	–	–	–
–	–	–	–	–	–	–	CCc1c2c(nc3ccc(OC(=O)N4CCC(N5CCCCC5)CC4)cc13)-c1cc3c(c(=O)n1C2)COC(=O)[C@]3(O)CC [IRINOTECAN]	–	–	–	85%	–	–	–
59%	0.4 µM	70%	0.205 mg/mL	0.356 mg/mL	56 h	Stable	CCOc1cc(C(=CC#N)c2ccc(OC)c(NC(=O)CN)c2)ccc1OC.Cl	0.031 µM	0.093 µM	–	–	64%	15%	–
48%	0.054 µM	59%	–	–	–	–	CCOc1cc(C(=CC#N)c2cc(OC)cc(OC)c2)ccc1OC	0.043 µM	0.034 µM	–	–	–	–	16%
–	0.15 µM	–	0.405 mg/mL	1.04 mg/mL	27 h	Stable	CCOc1cc(C(=CC#N)c2ccc(OC)c(NC(=O)[C@H](C)N)c2)ccc1OC.Cl	0.027 µM	0.04 µM	–	–	–	–	–
